# Source: ChEMBL document CHEMBL1122704, “Syntheses and anthelmintic activity of alkyl 5(6)-(substituted-carbamoyl)- and 5(6)-(disubstituted-carbamoyl)benzimidazole-2-carbamates and related compounds” (1984)
# Activity calls are given as the source filed them. The calls are words filed in the database; no cut-off is given here.
# Assays:
# [1] = tested on: Cricetinae gen. sp.; experiment: Compound was evaluated for the biological activity against Ancylostoma ceylanicum in hamsters at the 100 mg/kg; assay type: functional, Cricetulus griseus
# Procedure, shortened: (§1)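 Hamsters of either sex (40–60 g) infected orally with 60 third-stage larvae. Test compound given orally as a single dose on day 20 ± 1 postinfection, starting at 250 mg/kg × 1. Lower doses were used for active compounds to establish dose–response. Method of Ray et al. as modified locally.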
# [2] = tested on: Nippostrongylus brasiliensis; experiment: (§2) Anti-nematode activity against Nippostrongylus brasiliensis in rats at 250 mg/kg; Insignificant activity.; assay type: functional
# [3] = tested on: Ancylostoma ceylanicum; experiment: Compound was evaluated for the biological activity against Ancylostoma ceylanicum in hamsters at the 250 mg/kg; assay type: functional; procedure, shortened: as §1
# [4] = tested on: Rattus norvegicus; experiment: Compound was evaluated for the biological activity against Hymenolepsis nana (rats) at the 250 mg/kg; assay type: functional
# Procedure, shortened: (§3)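 Male rats (25–35 g) infected orally with 200 viable eggs. Infection confirmed by ovoscopic examination on days 17–20 postinoculation. Positive rats dosed orally on day 20 ± 1, initially 250 mg/kg × 1, then lower doses for dose–response. Method of Steward.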
# [5] = tested on: Cricetinae gen. sp.; experiment: Compound was evaluated for the biological activity against Ancylostoma ceylanicum in hamsters at the 50 mg/kg; assay type: functional, Cricetulus griseus; procedure, shortened: as §1
# [6] = tested on: Rattus norvegicus; experiment: Compound was evaluated for the biological activity against Hymenolepsis nana (rats) at the 250 mg/kg; insignificant activity; assay type: functional, organism-based; design: dose 250 mg/kg; procedure, shortened: as §3
# [7] = tested on: Cricetinae gen. sp.; experiment: Compound was evaluated for the biological activity against Ancylostoma ceylanicum in hamsters at the 100 mg/kg; insignificant activity; assay type: functional, organism-based; design: dose 100 mg/kg; details: Cricetulus griseus; procedure, shortened: as §1
# [8] = tested on: Cricetinae gen. sp.; experiment: Compound was evaluated for the biological activity against Ancylostoma ceylanicum in hamsters at the 100-6.25 mg/kg; assay type: functional, Cricetulus griseus; procedure, shortened: as §1
# [9] = tested on: Cricetinae gen. sp.; experiment: Compound was evaluated for the biological activity against Ancylostoma ceylanicum in hamsters at the 3.12 mg/kg; assay type: functional, Cricetulus griseus; procedure, shortened: as §1
# [10] = tested on: Rattus norvegicus; experiment: Compound was evaluated for the biological activity against Nippostrongylus brasiliensis in rats at the 25 mg/kg; assay type: functional
# Procedure, shortened: (§4)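 Male rats (25–40 g) inoculated subcutaneously with 500 larvae taken from 6–8-day-old fecal culture. Compounds given orally on day 9 postinfection at 250 mg/kg × 3, with lower doses as follow-up for active compounds. Steward technique as modified by Katiyar and Sen.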
# [11] = tested on: Rattus norvegicus; experiment: Compound was evaluated for the biological activity against Nippostrongylus brasiliensis in rats at the 100-50 mg/kg; assay type: functional; procedure, shortened: as §4
# [12] = tested on: Rattus norvegicus; experiment: Compound was evaluated for the biological activity against Hymenolepsis nana (rats) at the 100 mg/kg; assay type: functional; procedure, shortened: as §3
# [13] = tested on: Rattus norvegicus; experiment: Compound was evaluated for the biological activity against Hymenolepsis nana (rats) aat the 250 mg/kg; assay type: functional; procedure, shortened: as §3
# [14] = tested on: Rattus norvegicus; experiment: Compound was evaluated for the biological activity against Hymenolepsis nana (rats) at the 50 mg/kg; assay type: functional; procedure, shortened: as §3
# [15] = tested on: Rattus norvegicus; experiment: Compound was evaluated for the biological activity against Nippostrongylus brasiliensis in rats at the 250 mg/kg; assay type: functional; procedure, shortened: as §4
# [16] = tested on: Rattus norvegicus; experiment: Compound was evaluated for the biological activity against Hymenolepsis nana (rats)at the 250 mg/kg; insignificant activity; assay type: functional, organism-based; design: dose 250 mg/kg; procedure, shortened: as §3
# [17] = tested on: Rattus norvegicus; experiment: Compound was evaluated for the biological activity against Hymenolepsis nana (rats) at the 200 mg/kg; assay type: functional; procedure, shortened: as §3
# [18] = tested on: Rattus norvegicus; experiment: Compound was evaluated for the biological activity against Nippostrongylus brasiliensis (rats) at the 100 mg/kg; assay type: functional; procedure, shortened: as §4
# [19] = tested on: Cricetinae gen. sp.; experiment: Compound was evaluated for the biological activity against Ancylostoma ceylanicum (hamsters and dogs) at the 50 mg/kg; assay type: functional, Cricetulus griseus
# [20] = tested on: Cricetinae gen. sp.; experiment: Compound was evaluated for the biological activity against Ancylostoma ceylanicum in hamsters at the 250 mg/kg; insignificant activity; assay type: functional, organism-based; design: dose 250 mg/kg; details: Cricetulus griseus; procedure, shortened: as §1
# [21] = as §2; assay type: functional
# [22] = tested on: Canis familiaris; experiment: Efficiency against Ancylostoma ceylanicum (hookworm) in dog at the 10 x 3 mg/kg; assay type: functional, Canis lupus familiaris
# [23] = tested on: Rattus norvegicus; experiment: Compound was evaluated for the biological activity against Hymenolepsis nana (rats) at the 100-50 mg/kg; assay type: functional; procedure, shortened: as §3
# [24] = tested on: Rattus norvegicus; experiment: Efficiency against L carinii (filarid worm) in cotton (against both microfilariae and adults) rat at the 50 x 5 mg/kg (po); inactive; assay type: functional, organism-based; design: dose 5 mg/kg; details: at 5 mg/kg
# [25] = tested on: Rattus norvegicus; experiment: Efficiency against L carinii (filarid worm) in cotton (against both microfilariae and adults) rat at the 10 x 5 mg/kg (ip); inactive; assay type: functional, organism-based; design: dose 5 mg/kg; details: at 5 mg/kg
# [26] = tested on: Felis catus; experiment: Efficiency against Ancylostoma tubaeformis (hookworm) in cat at the 10 x 3 mg/kg; inactive; assay type: functional, organism-based; design: dose 3 mg/kg; details: at 3 mg/kg
# [27] = tested on: Canis familiaris (dog); experiment: Efficiency against Toxocara species. (Ascaris) in dog at the 25 x 3 mg/kg
# [28] = tested on: Canis familiaris; experiment: Efficiency against Ancylostoma ceylanicum (hookworm) in dog at the 25 x 3 mg/kg; assay type: functional, Canis lupus familiaris
# [29] = tested on: Rattus norvegicus; experiment: Efficiency against L carinii (filarid worm) in cotton (against microfilariae and inactive against adults) rat at 100 x 5 mg/kg (po); assay type: functional
# [30] = tested on: Mus musculus; experiment: Efficiency against Syphacia obvelata (pinworm) in mouse at the 12.5 x 3 mg/kg; assay type: functional
# Procedure, shortened: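 Adult mice of both sexes (20–30 g) with pinworm infection, assessed by Standon's method. Oral dosing started at 25 mg/kg × 3, followed by lower doses for active compounds. Mebendazole at 50 mg/kg × 3 served as positive control.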
# [31] = tested on: Rattus norvegicus; experiment: Compound was evaluated for the biological activity against Hymenolepsis nana (rats) at the 25 mg/kg; assay type: functional; procedure, shortened: as §3
# [32] = tested on: Rattus norvegicus; experiment: Efficiency against L carinii (filarid worm) in cotton (on microfilariae) rat at the 30 x 5 mg/kg (ip); assay type: functional
# [33] = tested on: Rattus norvegicus; experiment: Efficiency against L carinii (filarid worm) in cotton (on adults) rat at the 30 x 5 mg/kg (ip); assay type: functional
# [34] = tested on: Felis catus; experiment: Efficiency against Ancylostoma tubaeformis (hookworm) in cat at the 25 x 3 mg/kg; assay type: functional
# [35] = tested on: Rattus norvegicus; experiment: Efficiency against L carinii (filarid worm) in cotton (against adults) rat at the 30 x 5 mg/kg (ip); assay type: functional
# [36] = tested on: Canis familiaris (dog); experiment: Efficiency against Taenia species. (tapeworm) in dog at the 25 x 3 mg/kg; inactive; details: at 3 mg/kg
SMILES,Activity [2],Activity [3],Activity [4],Activity [6],also measured
COC(=O)Nc1nc2cc(C(=O)Nc3cccc(C)n3)ccc2[nH]1,inactive,100%,100%,–,Activity [1]: 100%; Activity [5]: 92.5%
CCOC(=O)Nc1nc2cc(C(=O)NCCc3ccc(OC)c(OC)c3)ccc2[nH]1,–,–,–,inactive,–
COC(=O)Nc1nc2cc(C(=O)NC3=NCCS3)ccc2[nH]1,inactive,100%,100%,–,Activity [7]: inactive; Activity [5]: 55.5%
COC(=O)Nc1nc2cc(C(=O)N3CCN(c4ccccc4)CC3)ccc2[nH]1,–,100%,–,–,Activity [8]: 100%; Activity [9]: 77%; Activity [10]: 86.6%; Activity [11]: 100%; Activity [12]: 100%; Activity [13]: 100%; Activity [14]: 100%; Activity [15]: 100%
COC(=O)Nc1nc2cc(C(=O)N3CCCCC3)ccc2[nH]1,–,100%,–,–,Activity [16]: inactive
COC(=O)Nc1nc2cc(C(=O)NCCNC(=O)c3ccc4[nH]c(NC(=O)OC)nc4c3)ccc2[nH]1,inactive,50%,–,inactive,–
COC(=O)Nc1nc2cc(C(=O)Nc3ccncc3)ccc2[nH]1,inactive,75%,–,inactive,–
COC(=O)Nc1nc2cc(C(=O)N3CCOCC3)ccc2[nH]1,–,100%,100%,–,Activity [8]: 100%; Activity [9]: 83%; Activity [10]: 50%; Activity [11]: 100%; Activity [12]: 100%; Activity [14]: 100%; Activity [15]: 100%
CCCCCCCCNC(=O)c1ccc2[nH]c(NC(=O)OC)nc2c1,inactive,100%,–,–,Activity [17]: 100%
COC(=O)Nc1nc2cc(C(=O)N(C(C)C)C(C)C)ccc2[nH]1,–,100%,100%,–,Activity [1]: 100%; Activity [18]: 100%; Activity [19]: 88.8%; Activity [14]: 100%; Activity [15]: 100%
CNC(=O)c1ccc2[nH]c(NC(=O)OC)nc2c1,inactive,95%,100%,–,–
COC(=O)Nc1nc2cc(C(=O)Nc3nccs3)ccc2[nH]1,inactive,–,–,inactive,Activity [20]: inactive
COC(=O)Nc1nc2cc(C(=O)NCCc3ccc(NC(=O)c4ccc5[nH]c(NC(=O)OC)nc5c4)cc3)ccc2[nH]1,inactive,50%,–,inactive,–
CCCCNC(=O)c1ccc2[nH]c(NC(=O)OC)nc2c1,inactive,100%,100%,–,–
CCCN(CCC)C(=O)c1ccc2[nH]c(NC(=O)OC)nc2c1,inactive,100%,100%,–,Activity [1]: 75%; Activity [12]: 100%
CCOC(=O)Nc1nc2cc(C(=O)Nc3ccccc3)ccc2[nH]1,inactive,50%,–,inactive,–
COC(=O)Nc1nc2cc(C(=O)Nc3nc4ccc(OC)cc4s3)ccc2[nH]1,–,–,–,inactive,Activity [21]: 86.6%; Activity [20]: inactive
COC(=O)Nc1nc2cc(C(=O)Nc3ccccn3)ccc2[nH]1,inactive,95%,–,inactive,–
COC(=O)Nc1nc2cc(C(=O)N3CCN(c4ccccn4)CC3)ccc2[nH]1,–,100%,100%,–,Efficiency [22]: 100%; Activity [23]: 100%; Efficiency [24]: inactive; Efficiency [25]: inactive; Efficiency [26]: inactive; Efficiency [27]: 100%; Efficiency [28]: 100%; Activity [8]: 100%; Efficiency [29]: 94.8%; Efficiency [30]: 100%; Activity [9]: 88%; Activity [10]: 60%; Activity [11]: 100%; Activity [31]: 100%; Efficiency [32]: 97%; Activity [15]: 100%; Efficiency [33]: 100%; Efficiency [34]: 100%; Efficiency [35]: 100%; Efficiency [36]: inactive
COC(=O)Nc1nc2cc(NC(=O)c3ccc(C(=O)Nc4ccc5[nH]c(NC(=O)OC)nc5c4)cc3)ccc2[nH]1,inactive,100%,–,inactive,Activity [5]: 66.6%
COC(=O)Nc1nc2cc(C(=O)NC3CCCCC3)ccc2[nH]1,–,100%,–,inactive,Activity [15]: 63.2%
COC(=O)Nc1nc2cc(C(=O)Nc3ccc(F)cc3)ccc2[nH]1,inactive,100%,100%,–,–
COC(=O)Nc1nc2cc(C(=O)Nc3ccc(S(=O)(=O)c4ccc(NC(=O)c5ccc6[nH]c(NC(=O)OC)nc6c5)cc4)cc3)ccc2[nH]1,inactive,48.2%,–,inactive,–
COC(=O)Nc1nc2cc(C(=O)Nc3ccc(Sc4ccc(NC(=O)c5ccc6[nH]c(NC(=O)OC)nc6c5)cc4)cc3)ccc2[nH]1,inactive,48.2%,–,inactive,–
CCN(CC)C(=O)c1ccc2[nH]c(NC(=O)OC)nc2c1,–,100%,100%,–,Activity [15]: 100%
COC(=O)Nc1nc2cc(C(=O)Nc3ncc(C)s3)ccc2[nH]1,inactive,100%,100%,–,Activity [12]: 100%
COC(=O)Nc1nc2cc(C(=O)Nc3ccccc3)ccc2[nH]1,inactive,87%,–,–,–
